Measured values from ChEMBL document CHEMBL3112486, “Novel class of benzoic acid ester derivatives as potent PDE4 inhibitors for inhaled administration in the treatment of respiratory diseases” (J Med Chem, 2014).

Key:
Phosphodiesterase 4 [1] = target: T1, Phosphodiesterase 4 (Homo sapiens, UniProt P27815+Q08499+Q07343+Q08493); experiment: Inhibition of PDE4 isolated from human U937 cells assessed as […] by LANCE assay; format: cell-free; settings: u-937
Phosphodiesterase 4 [2] = target: T1, Phosphodiesterase 4; experiment: Inhibition of PDE4 activity in human PBMC assessed as inhibition of LPS-induced TNFalpha release after 18 hrs by ELISA
Summary of the method: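 Human PBMCs plated at 10^5 cells/well in RPMI 1640 without phenol red plus 10% FBS, at 37 °C, 5% CO2. Compound added at 10^-15 to 10^-6 M (final DMSO 0.2%), with E. coli LPS at 3 ng/mL final, for 18 h. TNFα in supernatant measured by paired-antibody ELISA. IC50 from four-parameter logistic nonlinear regression, reported with 95% confidence intervals.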

[3] = n-Octanol-buffer partition coefficient, log D of the compound at pH 7.4 by shake-flask method

Compound	IC50 (Phosphodiesterase 4 [1])	IC50 (Phosphodiesterase 4 [2])	logD [3]
O=C(OC(Cc1c(Cl)cncc1Cl)c1ccc(OC(F)F)c(OCC2CC2)c1)c1ccccc1 (racemic)	1.14 nM	–	–
O=C(O[C@@H](Cc1c(Cl)c[n+]([O-])cc1Cl)c1ccc(OC(F)F)c(OCC2CC2)c1)c1ccc(OC(F)F)c(OCC2CC2)c1	0.22 nM	1.1 nM	–
CS(=O)(=O)Nc1ccc(C(=O)O[C@@H](Cc2c(Cl)c[n+]([O-])cc2Cl)c2ccc(OC(F)F)c(OCC3CC3)c2)cc1OCc1ccccc1	0.56 nM	0.99 nM	–
COc1cc(C(=O)O[C@@H](Cc2c(Cl)c[n+]([O-])cc2Cl)c2ccc(OC(F)F)c(OCC3CC3)c2)ccc1NS(C)(=O)=O	0.06 nM	0.38 nM	–
O=C(O[C@H](Cc1c(Cl)c[n+]([O-])cc1Cl)c1ccc(OC(F)F)c(OCC2CC2)c1)c1ccc(OC(F)F)c(OCC2CC2)c1	2.43 nM	–	–
O=C(O[C@@H](Cc1c(Cl)c[n+]([O-])cc1Cl)c1ccc(OC(F)F)c(OCC2CC2)c1)c1ccc(C(F)(F)F)cc1	0.2 nM	21 nM	–
Cc1cc(C(=O)O[C@@H](Cc2c(Cl)c[n+]([O-])cc2Cl)c2ccc(OC(F)F)c(OCC3CC3)c2)ccc1NS(C)(=O)=O	0.05 nM	0.41 nM	–
COc1ccc(C(=O)O[C@@H](Cc2c(Cl)c[n+]([O-])cc2Cl)c2ccc(OC(F)F)c(OCC3CC3)c2)cc1NS(C)(=O)=O	0.04 nM	0.06 nM	–
[O-][n+]1cc(Cl)c(C[C@H](O)c2ccc(OC(F)F)c(OCC3CC3)c2)c(Cl)c1	9.44 nM	479 nM	–
O=C(O/C(=C\c1c(Cl)cncc1Cl)c1ccc(OC(F)F)c(OCC2CC2)c1)c1ccc(OC(F)F)c(OCC2CC2)c1	1.18 nM	–	–
Cc1ccc(C(=O)O[C@@H](Cc2c(Cl)c[n+]([O-])cc2Cl)c2ccc(OC(F)F)c(OCC3CC3)c2)cc1NS(C)(=O)=O	0.03 nM	0.96 nM	–
O=C(O[C@@H](Cc1c(Cl)c[n+]([O-])cc1Cl)c1ccc(OC(F)F)c(OCC2CC2)c1)c1ccc(NS(=O)(=O)C2CC2)c(OCC2CC2)c1	0.15 nM	0.34 nM	–
CS(=O)(=O)Nc1ccc(C(=O)O[C@@H](Cc2c(Cl)c[n+]([O-])cc2Cl)c2ccc(OC(F)F)c(OCC3CC3)c2)cc1CO	0.03 nM	1.05 nM	–
COc1cc(NS(C)(=O)=O)cc(C(=O)O[C@@H](Cc2c(Cl)c[n+]([O-])cc2Cl)c2ccc(OC(F)F)c(OCC3CC3)c2)c1	0.17 nM	0.13 nM	–
CN(C)c1ccc(C(=O)O[C@@H](Cc2c(Cl)c[n+]([O-])cc2Cl)c2ccc(OC(F)F)c(OCC3CC3)c2)cc1OCC1CC1	0.31 nM	0.63 nM	–
Nc1ccc(C(=O)O[C@@H](Cc2c(Cl)c[n+]([O-])cc2Cl)c2ccc(OC(F)F)c(OCC3CC3)c2)cc1OCC1CC1	0.09 nM	0.11 nM	–
CC(=O)Nc1ccc(C(=O)O[C@@H](Cc2c(Cl)c[n+]([O-])cc2Cl)c2ccc(OC(F)F)c(OCC3CC3)c2)cc1OCC1CC1	0.24 nM	0.21 nM	–
Cc1ccc(O)c(C(=O)N[C@H]2CC[C@@H](NC(=O)c3cc(F)cnc3Oc3ccc(F)c(F)c3)CC2)c1 [UK-500001]	–	–	4.27
COc1ccc(C(=O)O[C@@H](Cc2c(Cl)c[n+]([O-])cc2Cl)c2ccc(OC(F)F)c(OCC3CC3)c2)cc1S(=O)(=O)N(C)C	0.03 nM	1.85 nM	–
CS(=O)(=O)Nc1cc(OCC2CC2)cc(C(=O)O[C@@H](Cc2c(Cl)c[n+]([O-])cc2Cl)c2ccc(OC(F)F)c(OCC3CC3)c2)c1	0.06 nM	0.92 nM	–
COc1ccc(C(=O)O[C@@H](Cc2c(Cl)c[n+]([O-])cc2Cl)c2ccc(OC(F)F)c(OCC3CC3)c2)cc1Oc1ccccc1	0.21 nM	1.36 nM	–
CS(=O)(=O)Nc1cc(C(=O)O[C@@H](Cc2c(Cl)c[n+]([O-])cc2Cl)c2ccc(OC(F)F)c(OCC3CC3)c2)ccc1OCC1CC1	0.13 nM	0.12 nM	–
COc1cc(NS(C)(=O)=O)ccc1C(=O)O[C@@H](Cc1c(Cl)c[n+]([O-])cc1Cl)c1ccc(OC(F)F)c(OCC2CC2)c1	0.06 nM	0.43 nM	–
O=C(Cc1ccccc1)OC(Cc1c(Cl)cncc1Cl)c1ccc(OC(F)F)c(OCC2CC2)c1 (racemic)	1.06 nM	–	–
COc1ccc(C(=O)O[C@@H](Cc2c(Cl)c[n+]([O-])cc2Cl)c2ccc(OC(F)F)c(OCC3CC3)c2)cc1NC(C)=O	0.08 nM	0.67 nM	–
O=C(O[C@@H](Cc1c(Cl)c[n+]([O-])cc1Cl)c1ccc(OC(F)F)c(OCC2CC2)c1)c1ccc(O)c(OCC2CC2)c1	0.04 nM	0.85 nM	–
CS(=O)(=O)Nc1cccc(C(=O)O[C@@H](Cc2c(Cl)c[n+]([O-])cc2Cl)c2ccc(OC(F)F)c(OCC3CC3)c2)c1OCC1CC1	0.18 nM	1.31 nM	–

Compound	IC50 (Phosphodiesterase 4 [1])	IC50 (Phosphodiesterase 4 [2])	logD [3]
CS(=O)(=O)Nc1ccc(OCC2CC2)c(C(=O)O[C@@H](Cc2c(Cl)c[n+]([O-])cc2Cl)c2ccc(OC(F)F)c(OCC3CC3)c2)c1	0.4 nM	4.9 nM	–
O=C(O[C@@H](Cc1c(Cl)c[n+]([O-])cc1Cl)c1ccc(OC(F)F)c(OCC2CC2)c1)c1ccc([N+](=O)[O-])c(OCC2CC2)c1	0.21 nM	0.69 nM	–
COc1ccc(NS(C)(=O)=O)cc1C(=O)O[C@@H](Cc1c(Cl)c[n+]([O-])cc1Cl)c1ccc(OC(F)F)c(OCC2CC2)c1	0.04 nM	0.89 nM	–
COc1ccc(C(=O)O[C@@H](Cc2c(Cl)c[n+]([O-])cc2Cl)c2ccc(OC(F)F)c(OCC3CC3)c2)cc1OC	0.07 nM	0.12 nM	–
COc1cccc(NS(C)(=O)=O)c1C(=O)O[C@@H](Cc1c(Cl)c[n+]([O-])cc1Cl)c1ccc(OC(F)F)c(OCC2CC2)c1	6.83 nM	> 60 nM	–
CC(=O)OC(Cc1c(Cl)cncc1Cl)c1ccc(OC(F)F)c(OCC2CC2)c1 (racemic)	4.09 nM	–	–
O=C(O[C@@H](Cc1c(Cl)c[n+]([O-])cc1Cl)c1ccc(OC(F)F)c(OCC2CC2)c1)c1ccc(Cl)cc1	0.16 nM	1.85 nM	–
O=C(O[C@@H](Cc1c(Cl)c[n+]([O-])cc1Cl)c1ccc(OC(F)F)c(OCC2CC2)c1)c1ccc(C(=O)O)c(OCC2CC2)c1	0.05 nM	0.3 nM	–
O=C(O[C@H](Cc1c(Cl)cncc1Cl)c1ccc(OC(F)F)c(OCC2CC2)c1)c1ccc(OC(F)F)c(OCC2CC2)c1	44 nM	–	–
CS(=O)(=O)Nc1ccc(C(=O)O[C@@H](Cc2c(Cl)c[n+]([O-])cc2Cl)c2ccc(OC(F)F)c(OCC3CC3)c2)cc1	0.05 nM	0.13 nM	–
COc1ccc(C(=O)O[C@@H](Cc2c(Cl)c[n+]([O-])cc2Cl)c2ccc(OC(F)F)c(OCC3CC3)c2)cc1OCC1CC1	0.05 nM	0.04 nM	–
CS(=O)(=O)Nc1ccc(C(=O)O[C@@H](Cc2c(Cl)c[n+]([O-])cc2Cl)c2ccc(OC(F)F)c(OCC3CC3)c2)c(OCC2CC2)c1	0.26 nM	1.96 nM	–
O=C(O[C@@H](Cc1c(Cl)c[n+]([O-])cc1Cl)c1ccc(OC(F)F)c(OCC2CC2)c1)c1ccccc1	0.072 nM	1.71 nM	–
COc1ccc(C(=O)O[C@@H](Cc2c(Cl)c[n+]([O-])cc2Cl)c2ccc(OC(F)F)c(OCC3CC3)c2)cc1	0.14 nM	0.47 nM	–
O=C(CCCc1ccccc1)OC(Cc1c(Cl)cncc1Cl)c1ccc(OC(F)F)c(OCC2CC2)c1 (racemic)	1.34 nM	–	–
COc1ccc(NS(C)(=O)=O)c(C(=O)O[C@@H](Cc2c(Cl)c[n+]([O-])cc2Cl)c2ccc(OC(F)F)c(OCC3CC3)c2)c1	0.4 nM	> 60 nM	–
COc1ccc(C(=O)O[C@@H](Cc2c(Cl)c[n+]([O-])cc2Cl)c2ccc(OC(F)F)c(OCC3CC3)c2)c(NS(C)(=O)=O)c1	0.73 nM	> 60 nM	–
COc1ccc(C(=O)O[C@@H](Cc2c(Cl)c[n+]([O-])cc2Cl)c2ccc(OC(F)F)c(OCC3CC3)c2)cc1OC(C)=O	0.05 nM	0.96 nM	–
Cc1ccc(C(=O)O[C@@H](Cc2c(Cl)c[n+]([O-])cc2Cl)c2ccc(OC(F)F)c(OCC3CC3)c2)cc1	0.1 nM	0.66 nM	–
COc1ccc(C(=O)O[C@@H](Cc2c(Cl)c[n+]([O-])cc2Cl)c2ccc(OC(F)F)c(OCC3CC3)c2)cc1O	0.08 nM	0.75 nM	–
O=C(O[C@@H](Cc1c(Cl)c[n+]([O-])cc1Cl)c1ccc(OC(F)F)c(OCC2CC2)c1)c1ccc(CO)c(OCC2CC2)c1	0.08 nM	0.69 nM	–
CS(=O)(=O)Nc1cc(C(=O)O[C@@H](Cc2c(Cl)c[n+]([O-])cc2Cl)c2ccc(OC(F)F)c(OCC3CC3)c2)ccc1OCc1ccccc1	0.32 nM	0.53 nM	–
CCCC(=O)OC(Cc1c(Cl)cncc1Cl)c1ccc(OC(F)F)c(OCC2CC2)c1 (racemic)	1.74 nM	–	–
O=C(O[C@@H](Cc1c(Cl)cncc1Cl)c1ccc(OC(F)F)c(OCC2CC2)c1)c1ccc(OC(F)F)c(OCC2CC2)c1	1.9 nM	–	–
N#Cc1ccc(C(=O)O[C@@H](Cc2c(Cl)c[n+]([O-])cc2Cl)c2ccc(OC(F)F)c(OCC3CC3)c2)cc1	0.41 nM	2.1 nM	–
CNS(=O)(=O)c1cc(C(=O)O[C@@H](Cc2c(Cl)c[n+]([O-])cc2Cl)c2ccc(OC(F)F)c(OCC3CC3)c2)ccc1OC	0.03 nM	0.25 nM	–
